Screening data (PubChem BioAssay)
NPY-Y1 PAM-ag – potentiators or agonists of human neuropeptide Y receptor Y1. P25929. NPY-Y1 expressing cells, potentiator/agonist activation. activation, % at 3.6 µM. 0.37% of 220,000 active. AID 1304; in the data active = activation above about 33%, passing the limit was not always enough;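 also: cells stimulated with NPY at EC10 then isoproterenol at EC100; 0% = low agonist plus stimulus and 100% = saturating agonist plus stimulus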
Target sequence (P25929 whole entry, looked up): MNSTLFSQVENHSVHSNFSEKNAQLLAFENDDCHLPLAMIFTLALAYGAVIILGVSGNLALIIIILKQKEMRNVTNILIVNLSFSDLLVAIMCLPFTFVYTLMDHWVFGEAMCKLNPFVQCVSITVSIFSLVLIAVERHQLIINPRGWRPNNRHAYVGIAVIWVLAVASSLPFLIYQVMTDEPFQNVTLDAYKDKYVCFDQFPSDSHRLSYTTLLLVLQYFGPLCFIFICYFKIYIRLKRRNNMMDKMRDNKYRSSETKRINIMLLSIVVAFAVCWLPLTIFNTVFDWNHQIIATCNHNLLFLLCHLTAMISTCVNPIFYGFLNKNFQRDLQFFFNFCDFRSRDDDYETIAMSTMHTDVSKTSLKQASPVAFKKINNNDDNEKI
RAM inhibit – yeast RAM network inhibition | S. cerevisiae dse1pr::URA3 reporter, 5-FOA growth OD615, 2 d; analog-sensitive cbk1-as2 kinase mutant strain | inhibition, % at 50 µM | 1.8% of 190,000 active | AID 868;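 active = inhibition above a set limit, 3 SD over mean compound inhibition, cut at about 8.4% in these data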;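 also: 0% = DMSO-only wells with no growth and 100% = 10 µM 1-NA-PP1 full growth; inhibition rescues growth on 5-FOA so higher OD means more RAM inhibition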
NPY2 pot ag – potentiates or activates human NPY-Y2 receptor; cells expressing NPY-Y2, potentiator/agonist read-out; activation, % at 3.6 µM; 0.45% of 220,000 active; AID 1359; in the data active = activation above about 27%;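 also: cells stimulated with NPY near EC25 plus isoproterenol at EC100; 0% = vehicle plus submaximal agonist and 100% = vehicle plus saturating agonist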
Insulin prom inh – TRM-6 insulin promoter activity inhibition. TRM-6 cells, insulin promoter-eGFP reporter, imaging; reporter expression induced with tamoxifen. inhibition, % at 2 µM. 0.9% of 130,000 active. AID 1273;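 active = inhibition above the mean plus 3 SD, with well images judged a real hit on visual review, cut at about 60% in these data, passing the limit was not always enough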
NPY Y1 blocker – blocks the human neuropeptide Y Y1 receptor | P25929 | HEK293-CNG Y1 cells, membrane potential fluorescence; NPY at EC95, then isoproterenol | inhibition, % at 3.6 µM | 1% of 200,000 active;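 active = inhibition above the campaign mean inhibition of all tested compounds plus 3 SD, cut at about 20% in these data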;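 also: 0% = DMSO wells given NPY plus isoproterenol and 100% = isoproterenol alone without NPY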
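Material: HEK293 Y1/CNG channel cell line | Also added: NPY (25 nM), isoproterenol (1 µM), Ro 20-1724 (25 µM) | Compound: One concentration, 3.6 µM, in 0.4% DMSO | Schedule: 3 h dye uptake, 1 h room-temperature compound, 45 min post-isoproterenol | Signal: Membrane-potential fluorescent dye readout | Read-out: % inhibition of NPY effect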
NPY-Y2 antag – blocks the human neuropeptide Y Y2 receptor; inhibition, % at 2.7 µM; P49146; NPY-Y2 expressing cells, antagonist mode; 0.99% of 140,000 active; AID 793; in the data active = inhibition above about 17%;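 also: 0% = vehicle with agonist challenge and 100% = reference antagonist with challenge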
NPY1 antag ctr – antagonizes human NPY-Y1, counter-screen to NPY-Y2 antagonists; cell-based NPY-Y1 antagonism counterscreen; shares compounds with NPY-Y2 antag; inhibition, % at 3.6 µM; 19% of 710 active; in the data active = inhibition above about 20%;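 also: cells challenged with NPY then isoproterenol with cAMP sensed through a CNG channel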
NPY-Y2 ant conf – human NPY-Y2 antagonism, confirmation | shares compounds with NPY-Y2 antag | HEK293 NPY-Y2 CNG channel, membrane potential fluorescence | inhibition, % at 2.8 µM | 32% of 710 active | AID 1257;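 active = mean inhibition of triplicate wells above the hit cutoff set in the primary screen, cut at about 17% in these data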;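 also: 0% = DMSO with NPY challenge and 100% = BIIE0246 high control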
An asterisk follows results filed as active; i = inactive; · = no result given; + = active, no number. Compounds with a hit are over-represented: about 3.8% of the library has one in this group of screens.

SMILES	NPY-Y1 PAM-ag	RAM inhibit	NPY2 pot ag	Insulin prom inh	NPY Y1 blocker	NPY-Y2 antag	NPY1 antag ctr	NPY-Y2 ant conf
OCCC1CN(Cc2nc3ccccc3s2)CCN1C1CCCC1 (stereo not given)	6	0	7	·	4	·	·	·
Nc1nc(SCC(=O)NCCOCCO)nc2sc3c(c12)CCCC3	2	-1	0	·	4	·	·	·
COCCNC(=O)C(c1ccccc1F)N(C(=O)C(=O)NC1CCCC1)C1CCCCC1 (stereo not given)	-12	0	0	·	3	·	·	·
Cc1c(C(=O)OC2CCC(C)CC2)[nH]c2c1C(=O)CCC2 (stereo not given)	8	6	5	·	-5	1	·	·
CCOC(=O)N1CCC(NC(=O)CSCc2nc(-c3cccc(OC)c3)oc2C)CC1	12	0	6	-28	-3	24*	2	2
CCOC(=O)C1CCCN(C(=O)c2ccc3c(c2)N(Cc2ccccc2)C(=O)c2ccccc2S3=O)C1 (stereo not given)	-5	3	-4	-47	-4	·	·	·
O=C(NC1CCCCC1)C(c1ccccc1)N(Cc1ccc2c(c1)OCO2)C(=O)c1cnsn1 (stereo not given)	-43	3	-11	10	12	26*	16	12
COc1ccc2cc3cc(C(=O)Nc4ccccc4N4CCN(C)CC4)oc3nc2c1	-19	0	-1	-3	17	18*	7	16
OCC1CCCN(c2nc(CN3CCCCC3)nc3scc(-c4ccccc4)c23)C1 (stereo not given)	-21	-1	4	·	17	23*	18	17
CCOc1ccc(C(=O)NC(=S)Nc2ccc(N3CCCCC3)cc2)cc1[N+](=O)[O-]	-12	1	-7	0	-1	29*	78*	91*
CCN(CC)S(=O)(=O)c1ccc(/C=C/C(=O)Nc2ccc(Br)cc2F)cc1	-27	2	11	26	18	17*	29*	17*
CCOC(=O)c1sc(/N=C/c2c(C)[nH]n(-c3ccccc3)c2=O)c(C#N)c1C	11	0	2	·	-2	-2	·	·
O=C(O)c1ccc(N2C(=O)/C(=C/C=C/c3ccccc3)SC2=S)cc1	15	1	10	·	2	·	·	·
COc1ccc(C(=O)c2ccc(OC)c3cccc(O)c23)cc1OC	12	3	4	-10	-2	4	·	·
COc1cc(/C=C2\SC(=Nc3c(C)n(C)n(-c4ccccc4)c3=O)NC2=O)ccc1O	-28	5	-6	-52	20*	31*	48*	74*
CCn1c(SCc2ccccc2Cl)nc2nc3c(cc2c1=O)CCCC3	-52	-1	-2	·	3	18*	9	14
CCC(C)(C)n1nnnc1C(C(C)C)N(Cc1cccnc1)Cc1ccco1 (stereo not given)	9	1	13	-5	7	·	·	·
CCCOc1ccc(C2(C(=O)O)CCCC2)cc1	1	2	-2	22	7	44*	8	6
Cc1ccc(-n2nc(C(=O)c3ccccc3)n3c(=O)c(Cc4ccccc4)nnc23)cc1	-41	2	-21	-38	17	18*	73*	99*
COC(=O)c1ccc(C2C(Oc3ccccc3)C(=O)N2CCc2ccc(F)cc2)cc1 (stereo not given)	21	4	-20	·	19	24*	30*	14
CCCCOc1ccc(-c2cc(C(F)(F)F)c(C#N)c(SCC(=O)O)n2)cc1	-16	8.4*	22	·	1	·	·	·
CCCCCCCn1c(NC(=O)CC)nc2ccccc21	15	·	-1	·	·	·	·	·
O=C1CC(N2CCN(C/C=C/c3ccccc3)CC2)C(=O)N1Cc1cccs1 (stereo not given)	-31	1	-11	-39	3	5	·	·
CCOC(=O)c1c(C)oc2ccc(NS(=O)(=O)c3ccc4c5c(cccc35)C(=O)N4)cc12	-45	2	-14	i	10	27*	5	14
OC(CCN1CCCCC1)(c1ccccc1)C1CCCCC1 (stereo not given)	-34	1	1	-5	13	20*	6	12
SMILES	NPY-Y1 PAM-ag	RAM inhibit	NPY2 pot ag	Insulin prom inh	NPY Y1 blocker	NPY-Y2 antag	NPY1 antag ctr	NPY-Y2 ant conf
COc1cc(C(c2nnnn2C(C)(C)C)N2CCN(C)CC2)cc(OC)c1OC (stereo not given)	2	3	3	·	1	2	·	·
COc1cccc(-c2cc(C(=O)Nc3ccc([N+](=O)[O-])cn3)c3ccccc3n2)c1	-25	4	-5	·	3	26*	37*	52*
CCc1cccc(CC)c1NC(=O)c1ccccc1CCc1ccccc1	-48	4	-6	·	2	19*	28*	17
Cc1ccc(N2C(=O)CSC2c2ccc3c(c2)OCO3)cc1 (stereo not given)	-1	1	1	0	0	18*	2	2
COc1ccc(-c2cc(C(=O)Nc3ccc(Cl)cc3Cl)c3ccccc3n2)cc1OC	-29	6	-16	23	6	124*	133*	+
Cc1cc(C(F)(F)F)nc(SCC(=O)c2cccc([N+](=O)[O-])c2)n1	-5	-1	5	-18	0	19*	3	5
Cc1ccc(NC(=O)c2cc(N(C)C)ccc2[P+](=O)O)cc1	1	1	6	-7	3	21*	5	0
O=C1[C@@H]2[C@H](Cc3ccc(O)cc3)N[C@]3(C(=O)Nc4ccccc43)[C@@H]2C(=O)N1c1ccc(F)cc1	26	1	5	0	-4	3	·	·
COC(=O)c1ccc(CSc2ccc3nnc(-c4ccc(F)cc4)n3n2)o1	16	5	-4	-18	-1	·	·	·
CCC(C)(C)n1nnnc1C(c1ccc(C)cc1)N(Cc1ccco1)Cc1cccs1 (stereo not given)	-22	7	1	4	18	22*	10	10
COCCNc1nc(-c2ccc(OC)cc2)c(-c2ccc(OC)cc2)s1	4	0	11	25	-1	·	·	·
CCNS(=O)(=O)c1ccc(NC(=O)Cc2ccc(F)cc2)cc1	-6	2	10	28	-4	-1	·	·
Cc1ccccc1NC(=O)Cn1nnc2c(cnn2-c2ccc(F)cc2)c1=O	-23	2	-7	·	1	24*	10	8
Cc1ccc(N(CC(=O)NCc2ccccc2Cl)S(=O)(=O)c2cccs2)cc1	-7	2	1	-64	14	22*	4	8
CNC(=O)c1ccsc1NC(=O)c1ccc(S(=O)(=O)N2CCCc3ccccc32)cc1	-57	5	-1	17	8	17*	31*	39*
COC(=O)c1c(-c2ccc(F)cc2)csc1NC(=O)c1ccco1	-6	3	-10	-14	11	25*	11	12
CCOC(=O)Cc1csc(NC(=O)CCCC(=O)O)n1	1	·	-20	·	·	·	·	·
Nn1c(CSc2nc3ccccc3o2)nnc1CSc1nc2ccccc2o1	-65	3	-39	32	17	17*	13	15
